Source: ChEMBL document CHEMBL1126856, “Azulenic retinoids: novel nonbenzenoid aromatic retinoids with anticancer activity” (1993)
Where “and” joins values, the source holds several entries; their conditions need not be identical. Identical values can stand only once.

How the values were obtained:
Assay type in all cases: functional, Mus musculus
C3H 10T1/2 [1] = assay: Tested for toxicity against C3H10T1/2 cell line of murine embryo fibroblasts at 10e-6 M
How it was run: (§1)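 C3H10T1/2 cells plated at clonal density and exposed to retinoid in acetone (0.5%) for 7 days. Plating efficiency was normalized to the MCA-treated (1 day) control plating efficiency.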

C3H 10T1/2 [2] = assay: Inhibition of neoplastic transformation at a concentration of 10e-6 M
How it was run: (§2)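 C3H10T1/2 cells given 3-MCA (3 μg/mL) for 24 h, then 7 days later continuous retinoid in acetone (final 0.5%), renewed at each weekly medium change, for 4 weeks. Cultures were fixed, stained and scored for type II and III transformed foci; result as foci/dish and % of MCA-treated control. 12 dishes per group.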

C3H 10T1/2 [3] = assay: Tested for anticancer activity by measuring the number of communicating cells using gap junctional communication assay at 10e-6 M (P>0.05)
C3H 10T1/2 [4] = assay: The compound was tested for inhibition of neoplastic transformation, at a concentration of 10e-10 M; parameters: scale not given: the % may be the effect or the level left; how it was run: as §2
C3H 10T1/2 [5] = assay: Tested for toxicity against C3H10T1/2 cell line of murine embryo fibroblasts at 10e-8 M; how it was run: as §1
C3H 10T1/2 [6] = assay: Toxicity against C3H10T1/2 cell line of murine embryo fibroblasts at 10e-10 M; how it was run: as §1
C3H 10T1/2 [7] = assay: Tested for inhibition of neoplastic transformation by measuring the transformed foci per dish at 10e-10 M; how it was run: as §2
C3H 10T1/2 [8] = assay: Tested for inhibition of neoplastic transformation by measuring the transformed foci per dish at 10e-8 M; how it was run: as §2
C3H 10T1/2 [9] = assay: Inhibition of neoplastic transformation at a concentration of 10e-8 M; parameters: scale not given: the % may be the effect or the level left; how it was run: as §2
C3H 10T1/2 [10] = assay: Inhibition of neoplastic transformation was measured by measuring the transformed foci per dish at 10e-6 M; how it was run: as §2
C3H 10T1/2 [11] = assay: Tested for anticancer activity by measuring the number of communicating cells using gap junctional communication assay at 10e-6 M (P>0.001)
C3H 10T1/2 [12] = assay: Tested for anticancer activity by measuring the number of communicating cells using gap junctional communication assay at 10e-6 M
C3H 10T1/2 [13] = assay: Tested for anticancer activity by measuring the number of communicating cells using gap junctional communication assay at 10e-6 M (P>0.01)
C3H 10T1/2 [14] = assay: Tested for anticancer activity by measuring the number of communicating cells using gap junctional communication assay at 10*e-6 M (P>0.001)
C3H 10T1/2 [15] = assay: The compound was tested for inhibition of Neoplastic transformation, at a concentration of 10e-10 M; parameters: scale not given: the % may be the effect or the level left; how it was run: as §2
C3H 10T1/2 [16] = assay: Tested for toxicity against C3H10T1/2 cell line of murine embryo fibroblasts at 10*e-8 M; how it was run: as §1
C3H 10T1/2 [17] = assay: Toxicity against C3H10T1/2 cell line of murine embryo fibroblasts at 10*e-10 M; how it was run: as §1
C3H 10T1/2 [18] = assay: Inhibition of neoplastic transformation was measured by measuring the transformed foci per dish at 10 e-6 M; how it was run: as §2
C3H 10T1/2 [19] = assay: Tested for inhibition of neoplastic transformation by measuring the transformed foci per dish at 10*e-8 M; how it was run: as §2
C3H 10T1/2 [20] = assay: Tested for toxicity against C3H10T1/2 cell line of murine embryo fibroblasts at 10 e-6 M; how it was run: as §1
C3H 10T1/2 [21] = assay: Tested for inhibition of neoplastic transformation by measuring the transformed foci per dish at 10*e-10 M; how it was run: as §2
C3H 10T1/2 [22] = assay: Inhibition of Neoplastic transformation at a concentration of 10*e-6 M; parameters: scale not given: the % may be the effect or the level left; how it was run: as §2
C3H 10T1/2 [23] = assay: The compound was tested for inhibition of Neoplastic transformation, at a concentration of 10*e-10 M; parameters: scale not given: the % may be the effect or the level left; how it was run: as §2
C3H 10T1/2 [24] = assay: Inhibition of Neoplastic transformation at a concentration of 10*e-8 M; parameters: scale not given: the % may be the effect or the level left; how it was run: as §2

Cc1cc(/C=C/C=C/C(=C\C(=O)O)C(F)(F)F)c2c(C)ccc(C(C)C)cc1-2
Control (C3H 10T1/2 [1]): 178% | Transformed foci, % of MCA-treated control (C3H 10T1/2 [2]): 88% | Communicating cells (C3H 10T1/2 [3]): 5.6 | Control (C3H 10T1/2 [4]): 88% | Control (C3H 10T1/2 [5]): 156% | Control (C3H 10T1/2 [6]): 98% | Foci/dish (C3H 10T1/2 [7]): 0.58 | Foci/dish (C3H 10T1/2 [8]): 0.58 | Control (C3H 10T1/2 [9]): 88% | Foci/dish (C3H 10T1/2 [10]): 0.58

O=C(O)c1ccc(/C=C/c2ccc3cccccc2-3)cc1
Control (C3H 10T1/2 [1]): 67% | Transformed foci, % of MCA-treated control (C3H 10T1/2 [2]): 12% | Control (C3H 10T1/2 [4]): 50% | Control (C3H 10T1/2 [5]): 147% | Control (C3H 10T1/2 [6]): 129% | Foci/dish (C3H 10T1/2 [7]): 0.33 | Foci/dish (C3H 10T1/2 [8]): 0.33 | Communicating cells (C3H 10T1/2 [11]): 7.4 | Control (C3H 10T1/2 [9]): 50% | Foci/dish (C3H 10T1/2 [10]): 0.08

Cc1ccc2c(/C=C/c3ccc(C(=O)O)cc3)ccc(C(C)C)cc1-2
Control (C3H 10T1/2 [1]): 66% | Transformed foci, % of MCA-treated control (C3H 10T1/2 [2]): 0% | Control (C3H 10T1/2 [4]): 24% | Control (C3H 10T1/2 [5]): 75% | Control (C3H 10T1/2 [6]): 75% | Foci/dish (C3H 10T1/2 [7]): 0.16 | Foci/dish (C3H 10T1/2 [8]): 0.16 | Communicating cells (C3H 10T1/2 [11]): 9.5 | Control (C3H 10T1/2 [9]): 24% | Foci/dish (C3H 10T1/2 [10]): 0

Cc1cc(/C=C/c2ccc(CO)cc2)c2c(C)ccc(C(C)C)cc1-2
Control (C3H 10T1/2 [1]): 84% | Transformed foci, % of MCA-treated control (C3H 10T1/2 [2]): 104% | Communicating cells (C3H 10T1/2 [12]): 4.9 | Control (C3H 10T1/2 [4]): 95% | Control (C3H 10T1/2 [5]): 138% | Control (C3H 10T1/2 [6]): 129% | Foci/dish (C3H 10T1/2 [7]): 1 | Foci/dish (C3H 10T1/2 [8]): 1.16 | Control (C3H 10T1/2 [9]): 110% | Foci/dish (C3H 10T1/2 [10]): 1.09

CC(/C=C/C=C/c1ccc2cccccc1-2)=C(/F)C(=O)O
Control (C3H 10T1/2 [1]): 78% | Transformed foci, % of MCA-treated control (C3H 10T1/2 [2]): 12% | Control (C3H 10T1/2 [4]): 88% | Control (C3H 10T1/2 [5]): 120% | Control (C3H 10T1/2 [6]): 113% | Foci/dish (C3H 10T1/2 [7]): 0.58 | Foci/dish (C3H 10T1/2 [8]): 0.08 | Control (C3H 10T1/2 [9]): 12% | Communicating cells (C3H 10T1/2 [13]): 8.8 | Foci/dish (C3H 10T1/2 [10]): 0.08

Cc1cc(/C=C/c2ccc(C(=O)O)cc2)c2c(C)ccc(C(C)C)cc1-2
Control (C3H 10T1/2 [1]): 67% | Transformed foci, % of MCA-treated control (C3H 10T1/2 [2]): 0% | Control (C3H 10T1/2 [4]): 146% | Control (C3H 10T1/2 [5]): 94% | Control (C3H 10T1/2 [6]): 119% | Foci/dish (C3H 10T1/2 [7]): 1.54 | Foci/dish (C3H 10T1/2 [8]): 0.42 | Communicating cells (C3H 10T1/2 [11]): 18.3 | Control (C3H 10T1/2 [9]): 40% | Foci/dish (C3H 10T1/2 [10]): 0

CC(/C=C/C=C/c1cc(C)c2cc(C(C)C)ccc(C)c1-2)=C\C=O
Control (C3H 10T1/2 [1]): 125% | Transformed foci, % of MCA-treated control (C3H 10T1/2 [2]): 119% | Communicating cells (C3H 10T1/2 [12]): 5.7 | Control (C3H 10T1/2 [4]): 110% | Control (C3H 10T1/2 [5]): 129% | Control (C3H 10T1/2 [6]): 115% | Foci/dish (C3H 10T1/2 [7]): 1.16 | Foci/dish (C3H 10T1/2 [8]): 1 | Control (C3H 10T1/2 [9]): 95% | Foci/dish (C3H 10T1/2 [10]): 1.25

C/C(=C\c1ccc(C(=O)O)cc1)c1ccc2c(c1)C(C)(C)CCC2(C)C
Control (C3H 10T1/2 [1]): 80% and 85% | Transformed foci, % of MCA-treated control (C3H 10T1/2 [2]): 0% | Communicating cells (C3H 10T1/2 [14]): 18.5 | Control (C3H 10T1/2 [4]): 0% | Control (C3H 10T1/2 [5]): 83% and 91% | Control (C3H 10T1/2 [6]): 95% and 96% | Foci/dish (C3H 10T1/2 [7]): 0 | Foci/dish (C3H 10T1/2 [8]): 0 | Communicating cells (C3H 10T1/2 [11]): 21.2 | Control (C3H 10T1/2 [15]): 0% | Control (C3H 10T1/2 [9]): 0% | Foci/dish (C3H 10T1/2 [10]): 0

Cc1cc(/C=C/C=C/c2ccc(C(=O)O)cc2)c2c(C)ccc(C(C)C)cc1-2
Control (C3H 10T1/2 [1]): 98% | Transformed foci, % of MCA-treated control (C3H 10T1/2 [2]): 75% | Communicating cells (C3H 10T1/2 [12]): 2.9 | Control (C3H 10T1/2 [4]): 50% | Control (C3H 10T1/2 [5]): 94% | Control (C3H 10T1/2 [6]): 89% | Foci/dish (C3H 10T1/2 [7]): 0.33 | Foci/dish (C3H 10T1/2 [8]): 0.33 | Control (C3H 10T1/2 [9]): 50% | Foci/dish (C3H 10T1/2 [10]): 0.5

Cc1ccc(C(C)C)cc2c(C)c(/C=C/c3ccc(C(=O)O)cc3)cc1-2
Control (C3H 10T1/2 [1]): 84% | Transformed foci, % of MCA-treated control (C3H 10T1/2 [2]): 24% | Control (C3H 10T1/2 [4]): 24% | Control (C3H 10T1/2 [5]): 129% | Control (C3H 10T1/2 [6]): 96% | Foci/dish (C3H 10T1/2 [7]): 0.16 | Foci/dish (C3H 10T1/2 [8]): 0.16 | Control (C3H 10T1/2 [9]): 24% | Communicating cells (C3H 10T1/2 [13]): 7.2 | Foci/dish (C3H 10T1/2 [10]): 0.16

CC(/C=C/C=C/c1cc(C)c2cc(C(C)C)ccc(C)c1-2)=C\C(=O)O
Control (C3H 10T1/2 [16]): 120% | Control (C3H 10T1/2 [17]): 116% | Foci/dish (C3H 10T1/2 [18]): 0.8 | Communicating cells (C3H 10T1/2 [14]): 9.1 | Foci/dish (C3H 10T1/2 [19]): 1.27 | Control (C3H 10T1/2 [20]): 89.1% | Foci/dish (C3H 10T1/2 [21]): 1.08 | Control (C3H 10T1/2 [22]): 76% | Control (C3H 10T1/2 [23]): 103% | Control (C3H 10T1/2 [24]): 120%

Cc1cc(/C=C/c2ccc(C=O)cc2)c2c(C)ccc(C(C)C)cc1-2
Control (C3H 10T1/2 [1]): 58% | Transformed foci, % of MCA-treated control (C3H 10T1/2 [2]): 87% | Control (C3H 10T1/2 [4]): 143% | Control (C3H 10T1/2 [5]): 174% | Control (C3H 10T1/2 [6]): 142% | Foci/dish (C3H 10T1/2 [7]): 1.5 | Foci/dish (C3H 10T1/2 [8]): 1.75 | Control (C3H 10T1/2 [9]): 166% | Communicating cells (C3H 10T1/2 [13]): 8.7 | Foci/dish (C3H 10T1/2 [10]): 0.91

CC(/C=C/C=C/c1cc(C)c2cc(C(C)C)ccc(C)c1-2)=C\CO
Control (C3H 10T1/2 [1]): 89% | Transformed foci, % of MCA-treated control (C3H 10T1/2 [2]): 112% | Communicating cells (C3H 10T1/2 [3]): 8.8 | Control (C3H 10T1/2 [4]): 142% | Control (C3H 10T1/2 [5]): 120% | Control (C3H 10T1/2 [6]): 125% | Foci/dish (C3H 10T1/2 [7]): 1.5 | Foci/dish (C3H 10T1/2 [8]): 1.5 | Control (C3H 10T1/2 [9]): 142% | Foci/dish (C3H 10T1/2 [10]): 1.18

CC(/C=C/c1cc(C)c2cc(C(C)C)ccc(C)c1-2)=C\C=C\C(C)=C\C(=O)O
Control (C3H 10T1/2 [1]): 178% | Transformed foci, % of MCA-treated control (C3H 10T1/2 [2]): 75% | Communicating cells (C3H 10T1/2 [12]): 1.55 | Control (C3H 10T1/2 [4]): 61% | Control (C3H 10T1/2 [5]): 151% | Control (C3H 10T1/2 [6]): 94% | Foci/dish (C3H 10T1/2 [7]): 0.4 | Foci/dish (C3H 10T1/2 [8]): 0.4 | Control (C3H 10T1/2 [9]): 61% | Foci/dish (C3H 10T1/2 [10]): 0.5
